The results in this text go back to article PMC3103606 (Chemico-biological interactions, 2011).

Holding throughout (assay type): biochemical
For experiment [1], the target named is T1, ALDH3A1 (Homo sapiens, UniProt P30838).
T1 sequence (P30838 1-453): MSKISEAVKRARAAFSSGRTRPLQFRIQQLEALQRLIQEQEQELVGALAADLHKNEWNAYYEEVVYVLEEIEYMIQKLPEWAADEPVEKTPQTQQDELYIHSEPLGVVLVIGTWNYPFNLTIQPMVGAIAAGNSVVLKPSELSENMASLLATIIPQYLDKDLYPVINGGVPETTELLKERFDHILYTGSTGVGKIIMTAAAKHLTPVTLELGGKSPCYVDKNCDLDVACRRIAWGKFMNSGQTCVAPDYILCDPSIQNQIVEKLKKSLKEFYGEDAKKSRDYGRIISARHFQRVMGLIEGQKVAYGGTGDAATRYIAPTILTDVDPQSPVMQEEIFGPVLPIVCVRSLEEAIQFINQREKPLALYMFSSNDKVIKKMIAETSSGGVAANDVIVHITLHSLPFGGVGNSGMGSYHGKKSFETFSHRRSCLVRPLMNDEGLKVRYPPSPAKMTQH
The experiment in a line: ALDH3A1 esterase assay. The following applies: read-out: (Esterase assay) IC50; ALDH3A1, 0.8 mM para-nitrophenylacetate, pH 7.5. In a few lines:
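Reactions used nickel-NTA/Q-sepharose-purified recombinant ALDH3A1 at 180 nM in 25 mM sodium HEPES. Inhibitor was preincubated with enzyme for 2 min, and 0.8 mM para-nitrophenylacetate then started the reaction. para-Nitrophenol formation was read spectrophotometrically at 405 nm (ε 18,000 M−1cm−1).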

In the next experiment the target is T2, ALDH2 (Homo sapiens, UniProt P05091).
T2 sequence (P05091 18-517): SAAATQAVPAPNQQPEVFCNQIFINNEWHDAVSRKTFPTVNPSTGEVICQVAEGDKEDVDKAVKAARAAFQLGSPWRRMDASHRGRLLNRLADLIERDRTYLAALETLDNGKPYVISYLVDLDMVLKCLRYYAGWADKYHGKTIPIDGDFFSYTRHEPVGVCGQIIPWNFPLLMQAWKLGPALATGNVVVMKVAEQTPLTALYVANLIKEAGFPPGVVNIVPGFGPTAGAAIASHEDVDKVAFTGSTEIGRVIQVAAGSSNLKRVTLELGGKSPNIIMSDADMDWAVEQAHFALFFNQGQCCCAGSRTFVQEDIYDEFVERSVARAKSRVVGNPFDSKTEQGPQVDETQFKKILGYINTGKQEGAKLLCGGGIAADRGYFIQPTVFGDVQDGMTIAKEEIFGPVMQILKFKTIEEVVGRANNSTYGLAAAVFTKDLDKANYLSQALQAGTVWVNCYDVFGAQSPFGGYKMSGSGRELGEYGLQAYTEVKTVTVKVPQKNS
Briefly: Isoenzyme selectivity: ALDH2 dehydrogenase activity. Particulars: 10 μM concentration, aldehyde oxidation.

The target of experiment [2] is T1, ALDH3A1. The experiment in a line: ALDH3A1 dehydrogenase assay. The following applies: read-out: (Dehydrogenase assay) IC50; ALDH3A1, 1 mM benzaldehyde, […] NADP+, pH 7.5.
A further experiment has as its target T3, ALDH1A1 (Homo sapiens, UniProt P00352).
T3 sequence (P00352 1-501): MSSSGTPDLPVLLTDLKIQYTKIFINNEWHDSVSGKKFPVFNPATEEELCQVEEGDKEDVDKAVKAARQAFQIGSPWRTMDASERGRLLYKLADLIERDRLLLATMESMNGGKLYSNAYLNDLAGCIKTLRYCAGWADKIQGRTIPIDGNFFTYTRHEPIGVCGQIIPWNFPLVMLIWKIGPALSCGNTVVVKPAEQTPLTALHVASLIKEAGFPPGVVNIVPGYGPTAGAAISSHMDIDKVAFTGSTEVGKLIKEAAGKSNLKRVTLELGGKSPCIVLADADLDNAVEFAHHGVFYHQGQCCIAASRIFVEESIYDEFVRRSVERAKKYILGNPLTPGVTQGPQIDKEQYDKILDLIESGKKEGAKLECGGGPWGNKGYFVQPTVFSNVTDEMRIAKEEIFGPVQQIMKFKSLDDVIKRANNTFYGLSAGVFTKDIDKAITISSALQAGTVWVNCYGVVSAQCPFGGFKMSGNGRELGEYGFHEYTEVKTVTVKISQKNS
The experiment in a line: Isoenzyme selectivity: ALDH1A1 dehydrogenase activity. Particulars: 10 μM concentration, aldehyde oxidation.

The structures appear in SMILES notation.

As to `CC(=O)Nc1ccc(Nc2ccc(S(C)(=O)=O)cc2[N+](=O)[O-])cc1` [CB29], the 50% inhibitory concentration (IC50) on ALDH3A1 [1] turned out to be 0.5 µM; on ALDH3A1 [2], 5 µM. Moreover, at ALDH2, the “inhibition of ALDH2” value is given as “less than 10%”. For the same molecule, the “inhibition of ALDH1A1” value against ALDH1A1 was “less than 10%”.

Consider `CCSc1nnc2c(n1)OC(C(=O)c1ccc(OC)cc1)Nc1ccccc1-2` (centres unmarked) [CD5], for which the figures for the IC50 at ALDH3A1 [1] and on ALDH3A1 [2] were 1 µM and 1.5 µM, respectively.

Turning to `CCOC(=O)CN1C(=O)C(O)(CC(=O)c2ccncc2)c2ccccc21` (centres unmarked) [CD8], the 50% inhibitory concentration (IC50) came out at 2.2 µM at ALDH3A1 [1] and 6.3 µM on ALDH3A1 [2].

As a reminder, the IC50 is the midpoint of a concentration-inhibition curve.
